Measurements taken from ChEMBL document CHEMBL3272325, “Structure-activity relationships of dimeric Catharanthus alkaloids. 1. Deacetylvinblastine amide (vindesine) sulfate” (J Med Chem, 1978).

Key:
[1] = Antitumor activity against mouse Gardner lymphosarcoma cell allografted in mouse at 0.5 to 0.8 mg/kg/day, ip; assay type: functional; conditions: route intraperitoneal
Procedure, shortened: (§1)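 Sulfate salts given ip on days 1-9 against ROS and GLS in mice; tumor growth scored as percent inhibition versus controls (+++ = 75-100%, ++ = 50-75%, ± = under 25%).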

[2] = Antitumor activity against mouse Ridgeway osteogenic sarcoma cells allografted in mouse at 0.5 to 0.8 mg/kg/day, ip; assay type: functional; conditions: route intraperitoneal; procedure, shortened: as §1
[3] = Acute toxicity in ip dosed mouse; assay type: organism-based; conditions: in vivo
[4] = Antitumor activity against mouse Ridgeway osteogenic sarcoma cells allografted in mouse at 0.3 to 0.4 mg/kg/day, ip; assay type: functional; conditions: route intraperitoneal
Procedure, shortened: (§2)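 Ridgeway osteogenic sarcoma and Gardner lymphosarcoma in mice, with sulfate salts given ip daily on days 1-9. Tumor growth inhibition versus controls scored in bands: +++ = 75-100%, ++ = 50-75%, ± = under 25%.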

[5] = tested on: B16; assay: Antitumor activity against mouse B16 cells allografted in C57Bl/6 mouse assessed as increase in life span at 0.6 mg/kg/day, ip administered on day 1, 5 and 9 measured for 61 days relative to control; assay type: functional; conditions: route intraperitoneal
Procedure, shortened: (§3)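 C57BL/6 mice implanted ip with 0.5 mL of B16 melanoma brei. Alkaloid sulfate salts given ip on days 1, 5, 9 or on days 5, 9, 13. Percent increase in life span measured against controls; experiment ended at 61 days.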

[6] = tested on: B16; assay: Antitumor activity against mouse B16 cells allografted in C57Bl/6 mouse assessed as mean survival time at 0.3 mg/kg/day, ip administered on day 1, 5 and 9 (reference value: 24.6 days); assay type: functional; conditions: route intraperitoneal
[7] = tested on: B16; assay: Antitumor activity against mouse B16 cells allografted in C57Bl/6 mouse assessed as increase in life span at 0.9 mg/kg/day, ip administered on day 1, 5 and 9 measured for 61 days relative to control; assay type: functional; conditions: route intraperitoneal; procedure, shortened: as §3
[8] = tested on: B16; assay: Antitumor activity against mouse B16 cells allografted in C57Bl/6 mouse assessed as increase in life span at 0.15 mg/kg/day, ip administered on day 1, 5 and 9 measured for 61 days relative to control; assay type: functional; conditions: route intraperitoneal; procedure, shortened: as §3
[9] = Antitumor activity against mouse Gardner lymphosarcoma cell allografted in mouse at 0.3 to 0.4 mg/kg/day, ip; assay type: functional; conditions: route intraperitoneal; procedure, shortened: as §2
[10] = Toxicity in ip dosed mouse allografted with mouse P1534(J) cells administered from day 1 to day 9; assay type: organism-based; conditions: in vivo, read-out: MNTD
Procedure, shortened: (§4)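 P1534(J) leukemia implanted subcutaneously in mice. Sulfate salts given ip daily on days 1-9. Read-out was percent inhibition of tumor growth relative to untreated controls. The highest nontoxic dose was recorded.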

[11] = tested on: B16; assay: Antitumor activity against mouse B16 cells allografted in C57Bl/6 mouse assessed as mean survival time at 0.15 mg/kg/day, ip administered on day 5, […] (reference value: 21.5 days); assay type: functional; conditions: route intraperitoneal
[12] = tested on: B16; assay: Antitumor activity against mouse B16 cells allografted in C57Bl/6 mouse assessed as increase in life span at 0.9 mg/kg/day, ip administered on day 5, 9 and 13 measured for 61 days relative to control; assay type: functional; conditions: route intraperitoneal; procedure, shortened: as §3
[13] = tested on: B16; assay: Antitumor activity against mouse B16 cells allografted in C57Bl/6 mouse assessed as mean survival time at 0.6 mg/kg/day, ip administered on day 1, 5 and 9 (reference value: 24.6 days); assay type: functional; conditions: route intraperitoneal
[14] = tested on: P388; assay: Antitumor activity against mouse P388 cells allografted in mouse assessed as increase in life span at 0.6 mg/kg/day, ip administered from day 1 to day 9 relative to untreated control; assay type: functional; conditions: route intraperitoneal
Procedure, shortened: (§5)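 P388 ascites implanted ip in mice, 10 animals per group. Sulfate salts given ip either daily on days 1-9 or as a single dose on day 1. Median life span was calculated using all deaths and survivors. Percent increase in life span was taken over untreated controls. The highest nontoxic dose was noted.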

[15] = tested on: B16; assay: Antitumor activity against mouse B16 cells allografted in C57Bl/6 mouse assessed as increase in life span at 1.2 mg/kg/day, ip administered on day 1, 5 and 9 measured for 61 days relative to control; assay type: functional; conditions: route intraperitoneal
[16] = tested on: P388; assay: Antitumor activity against mouse P388 cells allografted in mouse assessed as increase in life span at 0.27 mg/kg/day, ip administered from day 1 to day 9 relative to untreated control; assay type: functional; conditions: route intraperitoneal; procedure, shortened: as §5
[17] = tested on: B16; assay: Antitumor activity against mouse B16 cells allografted in C57Bl/6 mouse assessed as mean survival time at 1.2 mg/kg/day, ip administered on day 5, […] (reference value: 21.5 days); assay type: functional; conditions: route intraperitoneal
[18] = Toxicity in ip dosed mouse allografted with mouse p388 cells after 1 day; assay type: organism-based; conditions: in vivo, read-out: MNTD; procedure, shortened: as §5
[19] = tested on: P388; assay: Antitumor activity against mouse P388 cells allografted in mouse assessed as increase in life span at 6 mg/kg/day, ip after 1 day; assay type: functional; conditions: 24 h, route intraperitoneal; procedure, shortened: as §5
[20] = tested on: B16; assay: Antitumor activity against mouse B16 cells allografted in C57Bl/6 mouse assessed as mean survival time at 1.2 mg/kg/day, ip administered on day 1, 5 and 9 (reference value: 24.6 days); assay type: functional; conditions: route intraperitoneal
[21] = tested on: B16; assay: Antitumor activity against mouse B16 cells allografted in C57Bl/6 mouse assessed as increase in life span at 0.3 mg/kg/day, ip administered on day 5, 9 and 13 measured for 61 days relative to control; assay type: functional; conditions: route intraperitoneal; procedure, shortened: as §3
[22] = tested on: P388; assay: Antitumor activity against mouse P388 cells allografted in mouse assessed as increase in life span at 0.4 mg/kg/day, ip administered from day 1 to day 9 relative to untreated control; assay type: functional; conditions: route intraperitoneal; procedure, shortened: as §5
[23] = tested on: B16; assay: Antitumor activity against mouse B16 cells allografted in C57Bl/6 mouse assessed as mean survival time at 0.15 mg/kg/day, ip administered on day 1, 5 and 9 (reference value: 24.6 days); assay type: functional; conditions: route intraperitoneal
[24] = tested on: P388; assay: Antitumor activity against mouse P388 cells allografted in mouse assessed as increase in life span at 1.8 mg/kg/day, ip after 1 day; assay type: functional; conditions: 24 h, route intraperitoneal; procedure, shortened: as §5
[25] = tested on: B16; assay: Antitumor activity against mouse B16 cells allografted in C57Bl/6 mouse assessed as mean survival time at 0.6 mg/kg/day, ip administered on day 5, […] (reference value: 21.5 days); assay type: functional; conditions: route intraperitoneal
[26] = tested on: B16; assay: Antitumor activity against mouse B16 cells allografted in C57Bl/6 mouse assessed as increase in life span at 0.15 mg/kg/day, ip administered on day 5, 9 and 13 measured for 61 days relative to control; assay type: functional; conditions: route intraperitoneal; procedure, shortened: as §3
[27] = tested on: B16; assay: Antitumor activity against mouse B16 cells allografted in C57Bl/6 mouse assessed as increase in life span at 0.6 mg/kg/day, ip administered on day 5, 9 and 13 measured for 61 days relative to control; assay type: functional; conditions: route intraperitoneal; procedure, shortened: as §3
[28] = Toxicity in ip dosed mouse allografted with mouse p388 cells administered from day 1 to day 9; assay type: organism-based; conditions: in vivo, read-out: MNTD; procedure, shortened: as §5
[29] = Antitumor activity against mouse P1534(J) cells allografted in mouse assessed as tumor growth inhibition at 0.2 mg/kg/day, ip administered from day 1 to day 9 relative to unreated control; assay type: functional; conditions: P1534J, route intraperitoneal, read-out: TGI; procedure, shortened: as §4
[30] = tested on: B16; assay: Antitumor activity against mouse B16 cells allografted in C57Bl/6 mouse assessed as mean survival time at 0.9 mg/kg/day, ip administered on day 1, 5 and 9 (reference value: 24.6 days); assay type: functional; conditions: route intraperitoneal
[31] = tested on: P388; assay: Antitumor activity against mouse P388 cells allografted in mouse assessed as increase in life span at 0.18 mg/kg/day, ip administered from day 1 to day 9 relative to untreated control; assay type: functional; conditions: route intraperitoneal; procedure, shortened: as §5
[32] = tested on: B16; assay: Antitumor activity against mouse B16 cells allografted in C57Bl/6 mouse assessed as mean survival time at 0.3 mg/kg/day, ip administered on day 5, […] (reference value: 21.5 days); assay type: functional; conditions: route intraperitoneal
[33] = tested on: B16; assay: Antitumor activity against mouse B16 cells allografted in C57Bl/6 mouse assessed as mean survival time at 0.9 mg/kg/day, ip administered on day 5, 9 and 13 (reference value: 21.5 days); conditions: route intraperitoneal
[34] = tested on: B16; assay: Antitumor activity against mouse B16 cells allografted in C57Bl/6 mouse assessed as increase in life span at 1.2 mg/kg/day, ip administered on day 5, 9 and 13 measured for 61 days relative to control; assay type: functional; conditions: route intraperitoneal
[35] = tested on: B16; assay: Antitumor activity against mouse B16 cells allografted in C57Bl/6 mouse assessed as increase in life span at 0.3 mg/kg/day, ip administered on day 1, 5 and 9 measured for 61 days relative to control; assay type: functional; conditions: route intraperitoneal; procedure, shortened: as §3
[36] = tested on: P388; assay: Antitumor activity against mouse P388 cells allografted in mouse assessed as increase in life span at 4 mg/kg/day, ip after 1 day; assay type: functional; conditions: 24 h, route intraperitoneal; procedure, shortened: as §5
[37] = tested on: P388; assay: Antitumor activity against mouse P388 cells allografted in mouse assessed as increase in life span at 9 mg/kg/day, ip after 1 day; assay type: functional; conditions: 24 h, route intraperitoneal; procedure, shortened: as §5
[38] = tested on: P388; assay: Antitumor activity against mouse P388 cells allografted in mouse assessed as increase in life span at 1.7 mg/kg/day, ip after 1 day; assay type: functional; conditions: 24 h, route intraperitoneal; procedure, shortened: as §5
[39] = Antitumor activity against mouse P1534(J) cells allografted in mouse assessed as tumor growth inhibition at 0.1 mg/kg/day, ip administered from day 1 to day 9 relative to unreated control; assay type: functional; conditions: P1534J, route intraperitoneal, read-out: TGI; procedure, shortened: as §4
[40] = Antitumor activity against mouse Ridgeway osteogenic sarcoma cells allografted in mouse at 0.5 to 0.7 mg/kg/day, ip; assay type: functional; conditions: route intraperitoneal; procedure, shortened: as §1
[41] = Antitumor activity against mouse Gardner lymphosarcoma cell allografted in mouse at 0.5 to 0.7 mg/kg/day, ip; assay type: functional; conditions: route intraperitoneal; procedure, shortened: as §1
[42] = tested on: Blood; assay: Biodistribution in po dosed rat blood using [3H]-labeled drug relative to Iv dosing; assay type: ADME, organism-based; conditions: in vivo

SMILES: CC[C@]1(O)C[C@@H]2C[C@](C(=O)OC)(c3cc4c(cc3OC)N(C)[C@H]3[C@@](O)(C(N)=O)[C@H](O)[C@]5(CC)C=CCN6CC[C@]43[C@@H]65)c3[nH]c4ccccc4c3CC[N+]([O-])(C2)C1
- TGI [1]: 25%
- TGI [2]: 25%
- LD50 [3]: > 10 mg/kg

SMILES: CC[C@]1(O)C[C@H]2CN(CCc3c([nH]c4ccccc34)[C@@](C(=O)OC)(c3cc4c(cc3OC)N(C)[C@H]3[C@@](O)(C(=O)OC)[C@H](O)[C@]5(CC)C=CCN6CC[C@]43[C@@H]65)C2)C1.O=S(=O)(O)O
- TGI [4]: 50%
- ILS at 0.6 mg/kg/day [5]: 109%
- MST [6]: 49.3 days
- ILS at 0.9 mg/kg/day [7]: 84%
- ILS at 0.15 mg/kg/day [8]: 71%
- TGI [9]: 50%
- MTD [10]: 0.2 mg/kg/day
- MST [11]: 33.7 days
- ILS at 0.9 mg/kg/day [12]: 126%
- MST [13]: 51.5 days
- ILS at 0.6 mg/kg/day [14]: > 263%
- ILS at 1.2 mg/kg/day [15]: 69%
- ILS at 0.27 mg/kg/day [16]: 181%
- MST [17]: 45.2 days
- MTD at 24 h [18]: 9 mg/kg/day
- ILS at 6 mg/kg/day [19]: 200%
- MST [20]: 41.5 days
- ILS at 0.3 mg/kg/day [21]: 91%
- ILS at 0.4 mg/kg/day [22]: > 263%
- MST [23]: 42.1 days
- ILS at 1.8 mg/kg/day [24]: 159%
- MST [25]: 41.1 days
- ILS at 0.15 mg/kg/day [26]: 57%
- ILS at 0.6 mg/kg/day [27]: 91%
- MTD [28]: 0.6 mg/kg/day
- inhibition in vivo at 0.2 mg/kg/day [29]: 96%
- MST [30]: 45.3 days
- ILS at 0.18 mg/kg/day [31]: 136%
- MST [32]: 41.1 days
- MST [33]: 48.7 days
- ILS at 1.2 mg/kg/day [34]: 110%
- ILS at 0.3 mg/kg/day [35]: 100%
- ILS at 4 mg/kg/day [36]: 218%
- ILS at 9 mg/kg/day [37]: > 263%
- ILS at 1.7 mg/kg/day [38]: 154%
- LD50 [3]: 5.8 mg/kg
- inhibition in vivo at 0.1 mg/kg/day [39]: 41%

SMILES: CC[C@]1(O)C[C@H]2CN(CCc3c([nH]c4ccccc34)[C@@](C(=O)OC)(c3cc4c(cc3OC)N(C)[C@H]3[C@@](O)(C(N)=O)[C@H](O)[C@]5(CC)CCCN6CC[C@]43[C@@H]65)C2)C1.O=S(=O)(O)O
- TGI [40]: 50%
- TGI [41]: 50%

SMILES: CC[C@]1(O)C[C@@H]2CN(CCc3c([nH]c4ccccc34)[C@@](C(=O)OC)(c3cc4c(cc3OC)N(C)[C@H]3[C@@](O)(C(N)=O)[C@H](O)[C@]5(CC)C=CCN6CC[C@]43[C@@H]65)C2)C1 [VINDESINE]
- Drug uptake [42]: 1%
